# CHT allo act – allosteric activators of human choline transporter CHT. Q9GZV3. CHT-expressing cells, membrane potential dye, choline EC20; active compounds read high; LV-AA mutant CHT in HEK293 cells. B-score at 10 µM. hit rate 0.49% among 310,000. AID 488977;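 active = initial fluorescence not abnormally high and integrated response B-score, plate-corrected, over 3 SD above library mean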
# NR2E3 ag-1 – agonists of human nuclear receptor NR2E3 | inhibition of corepressor binding, % at 4.78 µM | hit rate 0.12% among 320,000 | GST-NR2E3/biotin-RetCOR TR-FRET, 1536-well | AID 2300;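 active = percent inhibition above the cutoff of mean plus 3 SD of all tested compounds, set per screening campaign, cut at about 20% in these data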;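 note: 0% = DMSO wells and 100% = biotin wells as full block of FRET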
#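 System: GST-NR2E3 and biotin-RetCOR proteins; probe or stimulus: 7 nM biotin-RetCOR; doses: compound at 4.8 µM, single dose; schedule: Compound–protein incubation for 5 h at 4 °C; detection: time-resolved FRET; read-out: percent inhibition; controls: biotin wells as high control, 0.6% DMSO wells as low control; format: 1536-well plates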
# NR2E3 ag-2 – activates human NR2E3 receptor; Q9Y5X4; CHO-S Gal4-NCOR/VP16-NR2E3 two-hybrid, luciferase; inhibition of corepressor binding, % at 3.98 µM; hit rate 0.35% among 360,000; AID 602229;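 active = inhibition above the mean of all tested compounds plus 3 SD, cut at about 70% in these data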;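 note: 0% = DMSO with NR2E3 transfected cells and 100% = cells lacking NR2E3 construct; higher means lower luciferase signal from less NR2E3 corepressor binding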
# GalR3 antagonist – blocks the human galanin receptor 3; O60755; HEK293 GalR3-CNG cAMP membrane potential fluorescence; galR3 body fused to GalR1 C-terminus; inhibition, % at 3 µM; hit rate 0.44% among 360,000;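 active = inhibition above the screen-wide average plus 3 SD, cut at about 13% in these data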;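 note: forskolin and galanin both at EC90 stimulate the cells; cAMP rise reported by CNG channel membrane potential dye signal; 0% = forskolin plus galanin with DMSO and 100% = forskolin alone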
# COUP-TFII inh – NR2F2 (human) inhibition, primary screen | HEK293T NGFI-A luciferase reporter, luminescence | inhibition, % at 8.6 µM | AID 686940 | hit rate 0.7% among 370,000 | P24468;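 active = inhibition above a per-plate cutoff, mean inhibition of test wells between control levels plus 3 SD, cut at about 38% in these data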;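 note: cells cotransfected with COUP-TFII expression vector driving the NGFI-A reporter; 0% = median of COUP-TF2 test wells and 100% = reporter-only cells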
# Target sequence (P24468 whole entry, looked up): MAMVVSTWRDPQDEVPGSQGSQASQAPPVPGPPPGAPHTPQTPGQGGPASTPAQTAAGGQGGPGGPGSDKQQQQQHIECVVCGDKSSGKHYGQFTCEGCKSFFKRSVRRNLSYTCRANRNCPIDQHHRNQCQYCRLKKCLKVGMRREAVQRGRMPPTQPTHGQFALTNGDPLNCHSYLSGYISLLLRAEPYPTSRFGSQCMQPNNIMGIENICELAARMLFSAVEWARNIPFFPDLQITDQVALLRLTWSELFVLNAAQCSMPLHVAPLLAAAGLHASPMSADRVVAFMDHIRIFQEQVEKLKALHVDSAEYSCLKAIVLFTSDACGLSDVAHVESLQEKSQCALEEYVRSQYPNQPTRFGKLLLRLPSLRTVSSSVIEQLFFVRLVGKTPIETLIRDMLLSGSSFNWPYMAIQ
# CHT inh – human CHT choline transport inhibition. hit rate 0.86% among 310,000. CHT-expressing cells, membrane potential dye, choline response; active compounds read low. B-score at 10 µM;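 active = B-score over 3 SD under the library average, and starting fluorescence ratio not unusually high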;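 note: choline stimulus applied at its EC90 after an EC20 pre-addition; B-score computed on integrated fluorescence ratio after choline addition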
# CHT block conf – confirmation of human choline transporter CHT inhibitors. CHT activity remaining % of control (active compounds read low), % at 10 µM. AID 493221. hit rate 70% among 2,400. CHT-expressing cells, choline membrane potential dye; LV-to-AA substituted CHT, HEK293 cells. shares compounds with CHT inh;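 active = choline transporter activity left, mean of duplicates at 10 µM, below buffer-only control mean minus 3 SD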;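 note: depolarization triggered by choline at its EC90 following an EC20 pre-addition; 0% = hemicholinium-3 full block and 100% = buffer-only control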
# HEK293 CHT ctr – activity in parental HEK293 cells lacking CHT; shares compounds with CHT inh; membrane potential dye, choline response; active = decrease or increase beyond buffer ±3SD; membrane potential ratio readout (active if shifted either direction beyond buffer ±3SD; no single direction) at 10 µM; hit rate 4% among 2,400; AID 493222;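 note: parental cells lack the transporter so any hit is non-specific; ratio is peak minus trough fluorescence over baseline after EC90 choline challenge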
# * hit, by the source's call; i = inactive; . = no result given. Compounds with a hit are over-represented: about 2.3% of the library has one in this group of screens.
SMILES,CHT allo act,NR2E3 ag-1,NR2E3 ag-2,GalR3 antagonist,COUP-TFII inh,CHT inh,CHT block conf,HEK293 CHT ctr
O=C(Nc1nc2c(Br)cccc2s1)C1CC1,i,2,-13,.,.,-5.7*,i,i
O=C(Nc1ccc(Br)cc1)Nn1cnnc1,i,3,-11,3,-1,i,.,.
CCOC(=O)[C@@H]1CSCCS(=O)(=O)N1Cc1ccccc1,.,.,.,.,-14,.,.,.
COc1cccc(Cn2cc(COC(=O)NCCc3c[nH]c4ccccc34)nn2)c1,.,.,.,.,-5,.,.,.
COC(=O)C1=C(C)N(C)C(=O)NC1c1ccccc1 (stereo not given),i,-1,-11,-2,8,i,.,.
CCCN(CCC)CCCNC(=S)Nc1ccc2nc(N3CCN(CC)CC3)cc(C)c2c1,i,0,15,-4,5,-6.7*,49%*,2.2*
COc1cc(/C=N/NC(=O)c2ccncc2)ccc1OC(C)=O,i,0,0,-10,5,i,.,.
O=C(CCCCCCN1C(=O)c2ccccc2C1=O)N1CCC(c2ccccc2)C1 (stereo not given),i,-1,-5,-7,7,-6.1*,i,i
CCn1c(SCC(=O)Nc2ccccc2C(=O)OC)nnc1-c1ccoc1C,i,5,-22,-8,-6,-5.6*,i,i
O=C(c1cc(Cl)cc(Cl)c1)N1CCC(Oc2cccnc2)CC1,.,.,.,.,23,.,.,.
CCCC(c1nnnn1C1CCCCC1)N1CCN(C2CCCC2)CC1 (stereo not given),i,3,-17,-3,-4,i,.,.
O=C(NCC1CC1)c1ccc(Nc2nc3ccc(Br)cc3[nH]2)cc1,i,3,5,-3,11,i,.,.
CN1CCN(c2ccc(S(=O)(=O)N3CCCCC3)cc2NC(=O)CSCc2ccccc2)CC1,i,-3,-18,-4,5,-6.8*,48%*,i
O=c1cc(CSc2ccccc2)nc(-c2ccncc2)[nH]1,i,1,29,-3,7,-6.5*,i,i
Cc1ccc(-n2c(=O)[nH]c3ncccc3c2=O)cc1,i,-1,-21,-4,12,i,.,.
Cc1cc(=O)n2[nH]c(N)c(N=Nc3ccccc3)c2n1,i,-9,-20,-9,-22,i,.,.
COc1ccccc1Nc1ncnc2ccc(C)cc12,i,0,-25,-1,3,-5.4*,61%*,i
CCc1noc(C)c1C(=O)N1CCN(c2ccc([N+](=O)[O-])cc2)CC1,.,.,-11,1,-2,.,.,.
Cc1ccc(OCCN2CCC2(C)C(=O)NCc2cccc3ccccc23)cc1 (stereo not given),.,.,-28,-2,21,.,.,.
CCC(c1nnnn1C(C)(C)C)N1CCN(C2CCCC2)CC1 (stereo not given),i,-3,-16,0,4,i,.,.
CCOC(=O)[C@]12CCCCC/C=C\1N(CCc1ccc(Cl)cc1)C(=O)[C@H]2CC(=O)NCCCCc1ccccc1,.,.,.,.,-30,.,.,.
O=C(Cn1c(-c2cncs2)nc2ccccc21)N1CCCCC1,.,.,.,.,7,.,.,.
CN(C)C(=O)c1ccccc1Sc1ccc(Cl)cc1Cl,i,2,12,-1,0,-5*,i,i
CC(=O)Nc1sc2c(c1-c1nc3ccccc3s1)CN(C(C)C)C2,.,.,.,.,-52,.,.,.
c1ccc(N2CCN(Cc3ccnc4ccccc34)CC2)cc1,i,0,-4,-11,5,-11*,i,i
SMILES,CHT allo act,NR2E3 ag-1,NR2E3 ag-2,GalR3 antagonist,COUP-TFII inh,CHT inh,CHT block conf,HEK293 CHT ctr
Cc1ccccc1OCCn1c(C)nc2ccccc21,i,1,22,-12,30,-5.2*,i,i
Cc1ccc(-c2cc(C(=O)NN=Cc3cccc(OCc4ccccc4)c3)[nH]n2)cc1C,.,.,.,.,-48,.,.,.
CC1CCCC(NC(=O)CCNC(=O)c2ccccc2Cl)C1C (stereo not given),i,-3,-25,-3,-12,i,.,.
Cc1ccc(C(=O)N2CCN(c3ncccn3)CC2)cc1,i,.,-7,-11,-5,i,.,.
O=C(Cn1nc(C(F)(F)F)c2c1CCCC2)NC1CCCC1,i,1,3,-1,-25,-5.8*,52%*,i
CCc1ccc(S(=O)(=O)c2n[nH]n3c2nc(=O)c2ccccc23)cc1,i,3,6,2,11,-4.9*,8.6%*,i
COc1ccc(CN2C(=O)[C@@](O)(c3cccn3C)c3cc(Br)ccc32)cc1,.,.,.,.,-10,.,.,.
CC1(c2ccccc2)CC(C)(C)N2C(=O)C(=O)c3cccc1c32 (stereo not given),i,-1,-4,-5,16,-5.3*,i,i
O=C1OCCC1Sc1nc2ccccc2n1-c1ccccc1 (stereo not given),i,-2,1,0,-12,-5.8*,i,i
COC(=O)[C@]12C[C@H](CC(=O)N3CCN(C(=O)c4ccco4)CC3)C(=O)N(Cc3ccccc3)C1=C[C@H](COCc1ccccc1)O[C@@H]2C,.,.,.,.,10,.,.,.
Cc1cc(C(=O)CSc2n[nH]c(N)n2)c(C)n1-c1ccc(F)cc1,i,-2,-21,-5,-35,-8.2*,71%*,i
CCCn1c2ccccc2c2cnn(CC(=O)NCCN(C)C)c(=O)c21,i,.,-6,-8,2,-8*,19%*,i
Cc1ccc(OCc2cc(C(=O)N(C)Cc3cnn(C)c3)no2)cc1C,.,.,-50,-1,-33,.,.,.
CSc1nc(-c2cccs2)c(C#N)c(=O)[nH]1,i,17,-19,-6,4,i,.,.
Cc1nn(C)c(C)c1N1C(=O)c2cccc3c(N)ccc(c23)C1=O,i,-7,-19,12,15,i,.,.
O=C(Nc1sc2c(c1C(=O)O)CCCC2)c1ccc(Cl)cc1,i,3,-96,-6,21,-6.3*,53%*,i
Cc1occc1C(=O)N/N=C/c1sc(N2CCOCC2)nc1-c1ccccc1,i,-3,-12,-3,8,-9.1*,i,i
